For data set [1], the system named is GFP-ODC. Briefly: Cell-based GFP-ODC AlphaLISA. Details: species or system human. Particulars: for reduction of the GFP-ODC AlphaLISA signal: 8-point titration, fresh powder stocks; for IC50: Homo sapiens, HEK-293T, read-out: IC50 of the AlphaLISA signal. In a few lines:
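HEK-293T cells stably expressing GFP-ODC, from a flow-sorted medium-GFP expressor pool, were plated at 10,000 cells/well in phenol red-free DMEM and dosed with compound or DMSO at plating. Cells were lysed in Surefire lysis buffer with shaking for 30 min at RT. Biotinylated anti-ODC plus anti-GFP acceptor bead (10× mix) went on for 1 h in the dark, then streptavidin donor bead for 30 min. Alpha signal read. Wells without anti-ODC served as negative control.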

For another data set, the system named is 26S proteasome. Briefly: Small peptide. Particulars: only at the highest concentration. Type of data set: biochemical.
The test system of data set [2] is GFP-ODC. Briefly: Cellular degradation of GFP-ODC. Type of data set: cell-based, human. Particulars: 16 h, HEK-293T stably expressing GFP-ODC. The gist of the method: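 HEK-293T stably expressing GFP-ODC were grown to 80% confluency in 60 mm plates and treated 16 h with compound or DMSO. Controls: 5 μM bortezomib, 20 μM chlorpromazine. Cells were pelleted, PBS-washed and lysed in RIPA with protease inhibitors (20 min on ice). Western blot followed; only the full-length 75 kDa GFP-ODC band was quantified, in triplicate.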

The subject of data set [3] is human constitutive 20S proteasome. Briefly: Small peptide. Type of data set: biochemical. Particulars: for max fold increase, chymotrypsin-like site: Suc-LLVY-AMC; for max fold increase, caspase-like site: Z-LLE-AMC. The gist of the method: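 Human constitutive 20S proteasome (1 nM) in 38 mM Tris-HCl, 100 mM NaCl, pH 7.8 was preincubated with compound (8-point, 1.25–80 μM) at 37 °C. AMC substrates were added alone (final Suc-LLVY-AMC 20 µM, Z-LLE-AMC 20 µM, Boc-LRR-AMC 40 μM) or combined (6.67 μM each final). Fluorescence (380/460 nm) was read over 1 h at 37 °C. Hydrolysis rate was expressed as fold change versus vehicle.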

For a further data set, the system named is HEK-293T cells. Briefly: Cell viability, parallel CellTiter-Glo assay. Format: cell-based, human. Particulars: HEK-293T cells stably expressing GFP-ODC, 8-point titration.
Data set [4] has as its system purified human 20S proteasome. Briefly: In vitro degradation of α-synuclein by purified 20S proteasome. Particulars: 3 h, compared to untreated proteasome. Format: biochemical. In a few lines:
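Purified human 20S proteasome in 50 mM HEPES, 5 mM DTT, pH 7.2 was preincubated with compound or DMSO for 45 min at 37 °C. Purified α-synuclein was then added and incubated 3 h at 37 °C; final reaction was 0.3 μM α-synuclein and 10 nM proteasome. GAPDH (0.5 μM) was added as loading control. α-Synuclein remaining was quantified by western blot versus DMSO.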

Data set [5] in a line: Solubility observed in the AlphaLISA dose response. Particulars: at higher concentrations of the dose response. Format: physicochemical.
Another data set has as its system EGFR. Particulars: read-out: IC50 for EGFR tyrosine kinase inhibition; reported value; cited from earlier work.
The next data set has as its system K48 ubiquitin. Briefly: Cellular K48 ubiquitin levels. Particulars: same cell lysates as the GFP-ODC western blot. Format: cell-based, human.
The nature of data set [6]: Cell viability, parallel CellTiter-Glo assay. Format: cell-based, human. Particulars: human, HEK-293T cells stably expressing GFP-ODC.
[7] abbreviates: combination of the three fluorogenic peptide probes.

The structures appear in SMILES notation.

In the case of `CC(C)C[C@H]1C(=O)N2CCC[C@H]2[C@]2(O)O[C@](NC(=O)[C@@H]3C=C4c5cccc6[nH]c(Br)c(c56)C[C@H]4N(C)C3)(C(C)C)C(=O)N12` [bromocriptine], the “reduction of the GFP-ODC AlphaLISA signal” value (“reduction” for short) in the data set on GFP-ODC [1] is recorded as “did not reduce the AlphaLISA signal below 50% (Figure S2) or did not reduce the AlphaLISA signal without significant cell death”.
On to `COc1cc2nc(N3CCN(C(=O)c4ccco4)CC3)nc(N)c2cc1OC` [prazosin], for which, in the data set with GFP-ODC [1], the “reduction” value is listed as “did not reduce the AlphaLISA signal below 50% (Figure S2) or did not reduce the AlphaLISA signal without significant cell death”. In the data set with 26S proteasome, the “activation of the 26S proteasome” value is 2.5- to 3 fold. The “full-length GFP-ODC remaining” value with GFP-ODC [2] (20 μM compound) is reported as 84%. Further, in data set [3], the “max fold increase, chymotrypsin-like site” value was 3.5 fold and the “max fold increase, caspase-like site” value is 5.8 fold. Moreover, the “overall max fold increase of 20S proteasome activity” value (shortened to “overall max fold increase”) in data set [3] (setting [7]) came to 4.5 fold.
As for `C#Cc1cccc(Nc2ncnc3cc(OCCOC)c(OCCOC)cc23)c1` [erlotinib], the IC50 in the data set with GFP-ODC [1] is 5.4 µM; in the data set with EGFR, 0.002 µM. In the data set on HEK-293T cells, the cell cytotoxicity result is reported as “no significant cell cytotoxicity”. Further, the “activation of the 26S proteasome” value in the data set on 26S proteasome is 2.5- to 3 fold. Also, the α-synuclein remaining in data set [4] (10 μM compound) was determined as 68%; in data set [4] (20 μM compound) it was 48%. Also, in data set [5], the solubility result was “poor solubility at higher concentrations”. Further, the “effect on K48 ubiquitin / levels of ubiquitinylated proteins” value in the data set on K48 ubiquitin is “no impact on the levels of ubiquitinylated proteins”. For the same compound, the results for the “full-length GFP-ODC remaining” value in the data set on GFP-ODC [2] (10 μM compound) and in the data set on GFP-ODC [2] (20 μM compound) were 34% and 16%, respectively. Besides, the “max fold increase, trypsin-like site” value in data set [3] (Boc-LRR-AMC) is 5.9 fold. Also, the “max fold increase, chymotrypsin-like site” value in data set [3] was 5.1 fold. For the same compound, in data set [3], the “max fold increase, caspase-like site” value amounted to 3.1 fold. For the same compound, in data set [3] (setting [7]), the “overall max fold increase” value was found to be 5.7 fold. For the same compound, the “EC200, concentration at which the rate of proteolysis was doubled compared to the vehicle control” value in [3] (combination of the three fluorogenic peptide probes, 1 nM 20S) came out at 12 µM.
In the case of `CNCCC(Oc1ccc(C(F)(F)F)cc1)c1ccccc1` (centres unmarked) [fluoxetine], in the data set with GFP-ODC [1], the “reduction” value is given as “did not reduce the AlphaLISA signal below 50% (Figure S2) or did not reduce the AlphaLISA signal without significant cell death”.
Take `CN1CCN(CC/C=C2/c3ccccc3Sc3ccc(S(=O)(=O)N(C)C)cc32)CC1` [thiothixene]: in the data set on GFP-ODC [1], the “reduction” value is on record as “did not reduce the AlphaLISA signal below 50% (Figure S2) or did not reduce the AlphaLISA signal without significant cell death”.
`CCN(CC)CCCC(C)Nc1c2ccc(Cl)cc2nc2ccc(OC)cc12` (centres unmarked) [Quinacrine]: the IC50 in the data set with GFP-ODC [1] was 4.8 µM.
`CC(=O)S[C@@H]1CC2=CC(=O)CC[C@]2(C)[C@H]2CC[C@@]3(C)[C@@H](CC[C@@]34CCC(=O)O4)[C@H]12` [spironolactone]: in the data set with HEK-293T cells, the cell cytotoxicity entry is listed as “low cytotoxicity”.
As to `O=C(N/N=C/c1ccc([N+](=O)[O-])o1)c1ccc(O)cc1` [nifuroxazide], in the data set on HEK-293T cells, the cell cytotoxicity result was “low cytotoxicity”.
`CCN(CC)CCNc1ccc(CO)c2sc3ccccc3c(=O)c12` [Hycanthone]: the IC50 with GFP-ODC [1] stood at 15.1 µM. The compound further showed a CC50 in data set [6] of 69.7 µM.
In the case of `COC(=O)C[C@](O)(CCCC(C)(C)O)C(=O)O[C@@H]1C(OC)=C[C@]23CCCN2CCc2cc4c(cc2[C@H]13)OCO4` [homoharringtonine], the “reduction” value with GFP-ODC [1] is “significantly decreased the AlphaLISA signal but not in a dose-dependent manner”.
Turning to `CN(C)CCCN1c2ccccc2Sc2ccc(Cl)cc21` [CPZ, chlorpromazine], the “activation of the 26S proteasome” value in the data set with 26S proteasome is listed as 2 fold. In the data set with GFP-ODC [2] (20 μM compound), the “full-length GFP-ODC remaining” value is listed as 97%. For the same compound, the “overall max fold increase” value in data set [3] (setting [7]) came to 6.3 fold. Also, in data set [3] (individual fluorogenic peptide substrates), the “catalytic sites of the 20S proteasome activated” value was “only activated the chymotrypsin-like site”.
Turning to `CC(C)[C@]12O[C@H]1[C@@H]1O[C@]13[C@]1(O[C@H]1C[C@H]1C4=C(CC[C@@]13C)C(=O)OC4)[C@@H]2O` [triptolide], the “reduction” value in the data set with GFP-ODC [1] is “significantly decreased the AlphaLISA signal but not in a dose-dependent manner”.

These data come from publication PMC10157846 (ACS Omega, 2023).
